ChEMBL document CHEMBL4130598, “Discovery of New Sulfonamide Carbonic Anhydrase IX Inhibitors Incorporating Nitrogenous Bases” (ACS Med Chem Lett, 2017)
The source made the active and inactive calls. No cut-off for these calls is given here.

Assays:
Carbonic anhydrase 9 = Carbonic anhydrase 9 (Homo sapiens, UniProt Q16790); experiment: Inhibition of human carbonic anhydrase 9 incubated for 15 mins by stopped flow CO2 hydrase assay
HT-29 [1] = experiment: Cytotoxicity in human HT-29 cells assessed as reduction in cell viability at 30 to 300 uM incubated for 16 hrs under hypoxic conditions by MTT assay
HT-29 [2] = experiment: Cytotoxicity in human HT-29 cells assessed as cell mortality at 30 to 300 uM incubated for 16 hrs under normoxic conditions by MTT assay; format: functional
HT-29 [3] = experiment: Cytotoxicity in human HT-29 cells assessed as reduction in cell viability at 30 to 300 uM incubated for 48 hrs under hypoxic conditions by MTT assay; format: functional
How it was run: (§1)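 HT-29 human colon cancer cells seeded at 1 × 10^4 per well and exposed to 30−300 μM for 16 or 48 h, under normoxia (20% O2) or hypoxia (0.1% O2). Viability is given relative to untreated control set at 100%, as mean ± SEM of three experiments, with significance tested against 0 μM.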

HT-29 [4] = experiment: Cytotoxicity in human HT-29 cells assessed as reduction in cell viability at 30 to 300 uM incubated for 16 hrs under normoxic conditions by MTT assay; format: functional, cell-based; how it was run: as §1
Carbonic anhydrase 1 = Carbonic anhydrase 1 (Homo sapiens, UniProt P00915); experiment: Inhibition of human carbonic anhydrase 1 incubated for 15 mins by stopped flow CO2 hydrase assay
Sequence of Carbonic anhydrase 1 (P00915 whole entry): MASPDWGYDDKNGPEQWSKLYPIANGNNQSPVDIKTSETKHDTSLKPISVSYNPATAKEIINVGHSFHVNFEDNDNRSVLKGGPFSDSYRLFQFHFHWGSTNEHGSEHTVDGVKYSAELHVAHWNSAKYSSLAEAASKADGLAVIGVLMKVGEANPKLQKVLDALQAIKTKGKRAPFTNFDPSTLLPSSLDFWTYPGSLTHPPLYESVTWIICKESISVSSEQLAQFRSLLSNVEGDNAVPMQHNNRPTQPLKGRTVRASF

Compound | Ki (Carbonic anhydrase 9) [nM] | also measured
Nc1ncnc2c1ncn2CC(=O)NCCc1ccc(S(N)(=O)=O)cc1 | 11.4 | Activity (HT-29 [1]): inactive; Activity (HT-29 [2]): 10 - 15%
NS(=O)(=O)c1cccc(-n2cc(Cn3ccc(=O)[nH]c3=O)nn2)c1 | 460 | –
Nc1ncnc2c1ncn2CC(=O)Nc1ccc(S(N)(=O)=O)cc1 | 16.9 | Activity (HT-29 [1]): Active; Activity (HT-29 [2]): 10 - 15%; Activity (HT-29 [3]): 25 - 30%; Activity (HT-29 [4]): Active
Nc1ncnc2c1ncn2Cc1cn(-c2cccc(S(N)(=O)=O)c2)nn1 | 1310 | Ki (Carbonic anhydrase 1): > 10 µM
Nc1ncnc2c1ncn2CCOc1ccc(S(N)(=O)=O)cc1 | 29.9 | Activity (HT-29 [1]): inactive; Activity (HT-29 [2]): 10 - 15%; Activity (HT-29 [3]): 25 - 30%; Activity (HT-29 [4]): Active
NS(=O)(=O)c1cccc(NC(=O)Cn2ccc(=O)[nH]c2=O)c1 | 3120 | –
NS(=O)(=O)c1ccc(O)c(NC(=O)Cn2ccc(=O)[nH]c2=O)c1 | 439 | –
CN(C)/C=N/c1ncnc2c1ncn2CC(=O)Nc1cccc(S(N)(=O)=O)c1 | 2810 | Ki (Carbonic anhydrase 1): > 10 µM

Further compounds by falling Ki (Carbonic anhydrase 9), results first:

Ki (Carbonic anhydrase 9) [nM] | Compound | also measured
428 | Nc1ncnc2c1ncn2CC(=O)Nc1cccc(S(N)(=O)=O)c1 | Ki (Carbonic anhydrase 1): > 10 µM
405 | NS(=O)(=O)c1ccc(CNC(=O)Cn2ccc(=O)[nH]c2=O)cc1 | –
166 | CN(C)/C=N/c1ncnc2c1ncn2CC(=O)NCc1ccc(S(N)(=O)=O)cc1 | –
113 | CN(C)/C=N/c1ncnc2c1ncn2CC(=O)NCCc1ccc(S(N)(=O)=O)cc1 | –
46 | NS(=O)(=O)c1ccc(CCNC(=O)Cn2ccc(=O)[nH]c2=O)cc1 | –
45.2 | Nc1ncnc2c1ncn2CC(=O)NCc1ccc(S(N)(=O)=O)cc1 | –
40 | CN(C)/C=N/c1ncnc2c1ncn2CC(=O)Nc1ccc(S(N)(=O)=O)cc1 | –
25.7 | NS(=O)(=O)c1ccc(NC(=O)Cn2ccc(=O)[nH]c2=O)cc1 | Activity (HT-29 [1]): inactive; Activity (HT-29 [3]): 25 - 30%; Activity (HT-29 [4]): Active
4.8 | NS(=O)(=O)c1ccc(-n2cc(Cn3ccc(=O)[nH]c3=O)nn2)cc1 | –
1.9 | Nc1ncnc2c1ncn2Cc1cn(-c2ccc(S(N)(=O)=O)cc2)nn1 | –
